Among the data in ChEMBL document CHEMBL3397040, “Synthesis and antitumor activity of novel per-butyrylated glycosides of podophyllotoxin and its derivatives” (Bioorg Med Chem, 2015) are IC50 values, retold here.

A value given as a limit tells only on which side of the number the result lay.

Common to all, as to assay type: functional, cell-based
Experiment [1] concerns SW480. The experiment can be described thus: Anticancer activity against human SW480 cells after 48 hrs by MTT assay. To be noted: SW480, 48 h. Summed up:
(§1)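 Cells grown in RPMI-1640 or DMEM with 10% FBS at 37 °C, 5% CO2. Seeded at 1 × 10^5 cells/mL in 100 µL per well. Adherent lines were allowed to attach for 12 h before drug; suspension cells were seeded just before drug. Triplicate exposure to a range of compound concentrations for 48 h. MTT (100 µg/well) was added for 4 h at 37 °C, cells lysed with SDS, and OD read at 595 nm.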

In experiment [2] the test system is A549. The experiment can be described thus: Anticancer activity against human A549 cells after 48 hrs by MTT assay. To be noted: A549, 48 h. Summed up:
as §1

Experiment [3] can be described thus: Anticancer activity against human SMMC7721 cells after 48 hrs by MTT assay. To be noted: SMMC-7721, 48 h. Summed up:
as §1

Experiment [4] concerns MCF7. The experiment can be described thus: Anticancer activity against human MCF7 cells after 48 hrs by MTT assay. To be noted: MCF7, 48 h. A digest of the protocol:
as §1

A short description of experiment [5]: Anticancer activity against human HL60 cells after 48 hrs by MTT assay. To be noted: HL-60, 48 h. A digest of the protocol:
as §1

In the case of `CCCC(=O)OC[C@H]1O[C@@H](O[C@H]2[C@H](OC(=O)CCC)[C@@H](OC(=O)CCC)[C@@H](O[C@@H]3c4cc5c(cc4[C@@H](c4cc(OC)c(O)c(OC)c4)[C@H]4C(=O)OC[C@@H]43)OCO5)O[C@@H]2COC(=O)CCC)[C@H](OC(=O)CCC)[C@@H](OC(=O)CCC)[C@H]1OC(=O)CCC`, the IC50 was above 40 µM in experiment [1]; 18.6 µM in experiment [2]; 20.2 µM in experiment [3]; above 40 µM in experiment [4]; 9.59 µM in experiment [5].

Regarding `CCCC(=O)OC[C@H]1O[C@H](O[C@@H]2c3cc4c(cc3[C@@H](c3cc(OC)c(OC)c(OC)c3)[C@H]3C(=O)OC[C@@H]32)OCO4)[C@H](OC(=O)CCC)[C@@H](OC(=O)CCC)[C@@H]1OC(=O)CCC`, the IC50 in experiment [1], in experiment [2], in experiment [3], in experiment [4] and in experiment [5] was above 40 µM in each case.

On to `CCCC(=O)O[C@@H]1[C@@H](O[C@@H]2c3cc4c(cc3[C@@H](c3cc(OC)c(O)c(OC)c3)[C@H]3C(=O)OC[C@@H]32)OCO4)OC[C@@H](OC(=O)CCC)[C@@H]1OC(=O)CCC`, for which the concentration for half-maximal inhibition (IC50) was above 40 µM in experiment [1]; 23.2 µM in experiment [2]; 17.1 µM in experiment [3]; 29.3 µM in experiment [4]; 26.5 µM in experiment [5].

Take `CCCC(=O)OC[C@H]1O[C@H](O[C@@H]2c3cc4c(cc3[C@@H](c3cc(OC)c(O)c(OC)c3)[C@H]3C(=O)OC[C@@H]32)OCO4)[C@H](OC(=O)CCC)[C@@H](OC(=O)CCC)[C@H]1OC(=O)CCC`: the IC50 was 10.7 µM in experiment [1]; 5.7 µM in experiment [2]; 3.78 µM in experiment [3]; 5.67 µM in experiment [4]; 4.89 µM in experiment [5].

Regarding `CCCC(=O)O[C@@H]1[C@@H](OC(=O)CCC)[C@H](C)O[C@@H](O[C@@H]2c3cc4c(cc3[C@@H](c3cc(OC)c(OC)c(OC)c3)[C@H]3C(=O)OC[C@@H]32)OCO4)[C@@H]1OC(=O)CCC`, the half-inhibitory concentration (IC50) in experiment [1] came to 16.8 µM; in experiment [2] it was 7.62 µM; in experiment [3], 15.2 µM; in experiment [4], 13.5 µM; in experiment [5], 5.32 µM.

`CCCC(=O)OC[C@H]1O[C@H](O[C@@H]2c3cc4c(cc3[C@@H](c3cc(OC)c(O)c(OC)c3)[C@H]3C(=O)OC[C@@H]32)OCO4)[C@@H](OC(=O)CCC)[C@@H](OC(=O)CCC)[C@@H]1OC(=O)CCC`: the IC50 in experiment [1] is 4.85 µM; in experiment [2] it was 3.1 µM; in experiment [3], 3.84 µM; in experiment [4], 7.5 µM; in experiment [5] it was 2.71 µM.

Consider `CCCC(=O)OC[C@H]1O[C@@H](O[C@H]2[C@H](OC(=O)CCC)[C@@H](OC(=O)CCC)[C@@H](O[C@@H]3c4cc5c(cc4[C@@H](c4cc(OC)c(OC)c(OC)c4)[C@H]4C(=O)OC[C@@H]43)OCO5)O[C@@H]2COC(=O)CCC)[C@H](OC(=O)CCC)[C@@H](OC(=O)CCC)[C@H]1OC(=O)CCC`, for which the IC50 in experiment [1], in experiment [2], in experiment [3], in experiment [4] and in experiment [5] was above 40 µM in each case.

`CCCC(=O)OC[C@H]1O[C@H](O[C@@H]2c3cc4c(cc3[C@@H](c3cc(OC)c(OC)c(OC)c3)[C@H]3C(=O)OC[C@@H]32)OCO4)[C@@H](OC(=O)CCC)[C@@H](OC(=O)CCC)[C@@H]1OC(=O)CCC`: the concentration for half-maximal inhibition (IC50) in experiment [1], in experiment [2], in experiment [3], in experiment [4] and in experiment [5] was above 40 µM throughout.

As for `CCCC(=O)O[C@@H]1[C@@H](OC(=O)CCC)[C@H](C)O[C@@H](O[C@@H]2c3cc4c(cc3[C@@H](c3cc(OC)c(O)c(OC)c3)[C@H]3C(=O)OC[C@@H]32)OCO4)[C@@H]1OC(=O)CCC`, the half-inhibitory concentration (IC50) turned out to be 5.05 µM in experiment [1]; 3.52 µM in experiment [2]; 2.68 µM in experiment [3]; 4.71 µM in experiment [4]; 2.54 µM in experiment [5].

Consider `CCCC(=O)OC[C@H]1O[C@H](O[C@H]2[C@H](OC(=O)CCC)[C@@H](OC(=O)CCC)[C@@H](O[C@@H]3c4cc5c(cc4[C@@H](c4cc(OC)c(OC)c(OC)c4)[C@H]4C(=O)OC[C@@H]43)OCO5)O[C@@H]2COC(=O)CCC)[C@H](OC(=O)CCC)[C@@H](OC(=O)CCC)[C@@H]1OC(=O)CCC`, for which the IC50 in experiment [1], in experiment [2], in experiment [3], in experiment [4] and in experiment [5] was above 40 µM throughout.

Take `CCCC(=O)OC[C@H]1O[C@H](O[C@H]2[C@H](OC(=O)CCC)[C@@H](OC(=O)CCC)[C@@H](O[C@@H]3c4cc5c(cc4[C@@H](c4cc(OC)c(O)c(OC)c4)[C@H]4C(=O)OC[C@@H]43)OCO5)O[C@@H]2COC(=O)CCC)[C@H](OC(=O)CCC)[C@@H](OC(=O)CCC)[C@@H]1OC(=O)CCC`: the IC50 in experiment [1], in experiment [2], in experiment [3], in experiment [4] and in experiment [5] was above 40 µM each time.

For `CCCC(=O)OC[C@H]1O[C@@H](O[C@@H]2c3cc4c(cc3[C@@H](c3cc(OC)c(OC)c(OC)c3)[C@H]3C(=O)OC[C@@H]32)OCO4)[C@H](OC(=O)CCC)[C@@H](OC(=O)CCC)[C@@H]1OC(=O)CCC`, the half-maximal inhibitory concentration (IC50) turned out to be 1.26 µM in experiment [1]; 1.12 µM in experiment [2]; 0.83 µM in experiment [3]; 1.69 µM in experiment [4]; 0.61 µM in experiment [5].

`CCCC(=O)OC[C@H]1O[C@@H](O[C@@H]2c3cc4c(cc3[C@@H](c3cc(OC)c(OC)c(OC)c3)[C@H]3C(=O)OC[C@@H]32)OCO4)[C@H](OC(=O)CCC)[C@@H](OC(=O)CCC)[C@H]1OC(=O)CCC`: the 50% inhibitory concentration (IC50) in experiment [1] was 26.5 µM; in experiment [2] it was 17.8 µM; in experiment [3], 18.1 µM; in experiment [4], 22.1 µM; in experiment [5] it was 3.15 µM.

For `COc1cc([C@@H]2c3cc4c(cc3[C@@H](O[C@@H]3O[C@@H]5CO[C@@H](C)O[C@H]5[C@H](O)[C@H]3O)[C@H]3COC(=O)[C@H]23)OCO4)cc(OC)c1O` [ETOPOSIDE], the IC50 in experiment [1] came out at 17.1 µM; in experiment [2], 11.9 µM; in experiment [3] it was 8.12 µM; in experiment [4], 32.8 µM; in experiment [5] it was 0.31 µM.

For the molecule `CCCC(=O)OC[C@H]1O[C@H](O[C@@H]2c3cc4c(cc3[C@@H](c3cc(OC)c(O)c(OC)c3)[C@H]3C(=O)OC[C@@H]32)OCO4)[C@H](OC(=O)CCC)[C@@H](OC(=O)CCC)[C@@H]1OC(=O)CCC`, the half-maximal inhibitory concentration (IC50) stood at 38.7 µM in experiment [1]; 16 µM in experiment [2]; 16.8 µM in experiment [3]; 39.1 µM in experiment [4]; 16.9 µM in experiment [5].

As to `CCCC(=O)OC[C@H]1O[C@H](O[C@@H]2c3cc4c(cc3[C@@H](c3cc(OC)c(OC)c(OC)c3)[C@H]3C(=O)OC[C@@H]32)OCO4)[C@H](OC(=O)CCC)[C@@H](OC(=O)CCC)[C@H]1OC(=O)CCC`, the half-inhibitory concentration (IC50) in experiment [1] amounted to 1.65 µM; in experiment [2] it was 0.61 µM; in experiment [3] it was 0.62 µM; in experiment [4] it was 1.27 µM; in experiment [5] it was 0.14 µM.

As to `CCCC(=O)O[C@@H]1[C@@H](O[C@@H]2c3cc4c(cc3[C@@H](c3cc(OC)c(OC)c(OC)c3)[C@H]3C(=O)OC[C@@H]32)OCO4)OC[C@@H](OC(=O)CCC)[C@@H]1OC(=O)CCC`, the IC50 in experiment [1] amounted to 1.11 µM; in experiment [2] it was 0.61 µM; in experiment [3] it was 0.78 µM; in experiment [4], 1.42 µM; in experiment [5], 0.6 µM.
